A word on the MIC: it is the least concentration at which growth counts as inhibited.

Four compounds from ChEMBL document CHEMBL1649115, “Enhanced susceptibility to antifungal oligopeptides in yeast strains overexpressing ABC multidrug efflux pumps” (Antimicrob Agents Chemother, 2008) can be followed below.

Values after ≈ are worked out from the molar mass of the structure shown. Non-standard residues stand in square brackets, D forms with d. Residues, ends and D or L forms follow the SMILES beside them. Phe(3-F) = N[C@@H](Cc1cccc(F)c1)C(=O)O

Series [1] deals with Candida albicans. The series can be described thus: Prodrug stability in fluconazole sensitive Candida albicans isolate B3 assessed as compound cleavage rate measured per mg of protein. The conditions noted are these: in vivo. The class given is ADME, organism-based.
Series [2] concerns Saccharomyces cerevisiae. The experiment in a line: Drug uptake in Saccharomyces cerevisiae AD12345678 at 200 uM pretreated for 10 mins measured after 60 mins by fluorescamine staining. Type of series: ADME, organism-based. Particulars: in vivo, 1 h.
In series [3] the test system is Candida albicans. The series can be described thus: Prodrug stability in fluconazole sensitive Candida albicans isolate Gu4 assessed as compound cleavage rate measured per mg of protein. The class given is ADME, organism-based. The conditions noted are these: in vivo. The gist of the method: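 Oligopeptides were incubated with cell extracts of the yeast cells, and their hydrolytic enzymes cleaved them. The amino acids released were quantified by the Cd-ninhydrin method.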

Series [4] has as its system Candida albicans. The experiment in a line: Antifungal activity against fluconazole resistant Candida albicans isolate B4 overexpressing MDR1 in RPMI-1640 buffered medium after 24 hrs by microdilution method. Type of series: functional. The conditions noted are these: Candida albicans, isolate B4, 24 h; read-out: MIC. The gist of the method:
(§1)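 C. albicans cells were grown in 2% glucose, 1% yeast extract, 1% Bacto peptone medium before testing. […] CARE-2 fingerprinting confirmed that each pair is a single strain.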
A general note: In broth dilution the organism is exposed to a series of concentrations in liquid medium.

Series [5] concerns Saccharomyces cerevisiae. The experiment in a line: Antifungal activity against Saccharomyces cerevisiae AD12345678 in YNPG-proline medium after 24 hrs by microdilution method. Particulars: AD12345678, 24 h. Type of series: functional.
Series [6] relates to Saccharomyces cerevisiae. The series can be described thus: Drug uptake in Saccharomyces cerevisiae ADMDR1 expressing Candida albicans MDR1 efflux pump at 200 uM pretreated for 10 mins measured after 60 mins by fluorescamine staining. Particulars: in vivo, 1 h. Type of series: ADME, organism-based.
Series [7] has as its system Candida albicans. The experiment in a line: Antifungal activity against wild type Candida albicans 10261 in RPMI-1640 buffered medium after 24 hrs by microdilution method. Type of series: functional. Particulars: Candida albicans, 10261, 24 h; read-out: MIC. The essentials:
as §1

Series [8] deals with Candida albicans. The experiment in a line: Antifungal activity against fluconazole sensitive Candida albicans isolate Gu4 in RPMI-1640 buffered medium after 24 hrs by microdilution method. Type of series: functional. The conditions noted are these: Candida albicans, isolate Gu4, 24 h; read-out: MIC. The essentials:
as §1

Series [9] concerns Saccharomyces cerevisiae. The experiment in a line: Prodrug stability in wild type Saccharomyces cerevisiae ATCC 9763 assessed as compound cleavage rate measured per mg of protein. The class given is ADME, organism-based. The conditions noted are these: in vivo.
The subject of series [10] is Saccharomyces cerevisiae. The experiment in a line: Antifungal activity against Saccharomyces cerevisiae ADCDR2 expressing Candida albicans CDR2 efflux pump in YNPG-proline medium after 24 hrs by microdilution method. The class given is functional. The conditions noted are these: ADCDR2, 24 h.
In series [11] the test system is Candida albicans. The series can be described thus: Antifungal activity against fluconazole resistant Candida albicans isolate Gu5 overexpressing CDR1 and CDR2 in RPMI-1640 buffered medium after 24 hrs by microdilution method. The class given is functional. Particulars: isolate Gu5, 24 h. The gist of the method:
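C. albicans cells were grown in 2% glucose, 1% yeast extract, 1% Bacto peptone medium before testing. CARE-2 fingerprinting confirmed that each pair is a single strain.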

Series [12] has as its system Saccharomyces cerevisiae. The series can be described thus: Drug uptake in Saccharomyces cerevisiae ADCDR1 expressing Candida albicans CDR1 efflux pump at 200 uM pretreated for 10 mins measured after 60 mins by fluorescamine staining. Type of series: ADME, organism-based. The conditions noted are these: in vivo, 1 h.
The test system of series [13] is Candida albicans. The series can be described thus: Antifungal activity against fluconazole sensitive Candida albicans isolate B3 in RPMI-1640 buffered medium after 24 hrs by microdilution method. The conditions noted are these: Candida albicans, isolate B3, 24 h; read-out: MIC. The class given is functional. The gist of the method:
as §1

The subject of series [14] is Candida albicans. The series can be described thus: Prodrug stability in wild type Candida albicans 10261 assessed as compound cleavage rate measured per mg of protein. Type of series: ADME, organism-based. Particulars: in vivo.
Series [15] relates to Saccharomyces cerevisiae. The series can be described thus: Prodrug stability in Saccharomyces cerevisiae ADMDR1 expressing Candida albicans MDR1 efflux pump assessed as compound cleavage rate measured per mg of protein. Type of series: ADME, organism-based. The conditions noted are these: in vivo.
Series [16] relates to Saccharomyces cerevisiae. The series can be described thus: Drug uptake in Saccharomyces cerevisiae ADCDR2 expressing Candida albicans CDR2 efflux pump at 200 uM pretreated for 10 mins measured after 60 mins by fluorescamine staining. Type of series: ADME, organism-based. The conditions noted are these: in vivo, 1 h.
Series [17] deals with Saccharomyces cerevisiae. The series can be described thus: Prodrug stability in Saccharomyces cerevisiae ADCDR1 expressing Candida albicans CDR1 efflux pump assessed as compound cleavage rate measured per mg of protein. The conditions noted are these: in vivo. The class given is ADME, organism-based.
Series [18] deals with Saccharomyces cerevisiae. The experiment in a line: Prodrug stability in Saccharomyces cerevisiae ADCDR2 expressing Candida albicans CDR2 efflux pump assessed as compound cleavage rate measured per mg of protein. Particulars: in vivo. The class given is ADME, organism-based.
Series [19] deals with Saccharomyces cerevisiae. The experiment in a line: Antifungal activity against wild type Saccharomyces cerevisiae ATCC 9763 in YNPG-proline medium after 24 hrs by microdilution method. Type of series: functional. The conditions noted are these: ATCC 9763, 24 h.
For series [20], the system named is Saccharomyces cerevisiae. The experiment in a line: Prodrug stability in Saccharomyces cerevisiae AD12345678 assessed as compound cleavage rate measured per mg of protein. The conditions noted are these: in vivo. The class given is ADME, organism-based.
For series [21], the system named is Saccharomyces cerevisiae. The experiment in a line: Antifungal activity against Saccharomyces cerevisiae ADMDR1 expressing Candida albicans MDR1 efflux pump in YNPG-proline medium after 24 hrs by microdilution method. The class given is functional. Particulars: ADMDR1, 24 h.
The subject of series [22] is Saccharomyces cerevisiae. The experiment in a line: Antifungal activity against Saccharomyces cerevisiae ADCDR1 expressing Candida albicans CDR1 efflux pump in YNPG-proline medium after 24 hrs by microdilution method. Type of series: functional. Particulars: ADCDR1, 24 h.
Series [23] concerns Saccharomyces cerevisiae. The series can be described thus: Antifungal activity against Saccharomyces cerevisiae AD12345678 in YNPG medium containing 1 mg/ml […] after 24 hrs by microdilution method. The class given is functional. The conditions noted are these: AD12345678, 24 h.
The test system of series [24] is Saccharomyces cerevisiae. The series can be described thus: Antifungal activity against wild type Saccharomyces cerevisiae ATCC 9763 in YNPG medium containing 1 mg/ml […] after 24 hrs by microdilution method. The class given is functional. Particulars: ATCC 9763, 24 h.
The test system of series [25] is Saccharomyces cerevisiae. The series can be described thus: Antifungal activity against Saccharomyces cerevisiae ADMDR1 expressing Candida albicans MDR1 efflux pump in YNPG medium containing 1 mg/ml […] after 24 hrs by microdilution method. Type of series: functional. Particulars: ADMDR1, 24 h.
Series [26] has as its system Saccharomyces cerevisiae. The series can be described thus: Antifungal activity against Saccharomyces cerevisiae ADCDR1 expressing Candida albicans CDR1 efflux pump in YNPG medium containing 1 mg/ml […] after 24 hrs by microdilution method. Type of series: functional. The conditions noted are these: ADCDR1, 24 h.
The test system of series [27] is Saccharomyces cerevisiae. The series can be described thus: Antifungal activity against Saccharomyces cerevisiae ADCDR2 expressing Candida albicans CDR2 efflux pump in YNPG medium containing 1 mg/ml […] after 24 hrs by microdilution method. Type of series: functional. Particulars: ADCDR2, 24 h.

Regarding `CCC[C@H](N)C(=O)N[C@@H](CNC(=O)/C=C/C(=O)OC)C(=O)O`, the Stability worked out at 20 nmol/min in the series with Candida albicans [1]; 20 nmol/min in the series with Candida albicans [3]; 14 nmol/min with Saccharomyces cerevisiae [9]; 20 nmol/min in the series on Candida albicans [14]; 14 nmol/min with Saccharomyces cerevisiae [15]; 14 nmol/min in the series on Saccharomyces cerevisiae [17]. The Stability in the series on Saccharomyces cerevisiae [18] and in the series on Saccharomyces cerevisiae [20] was 14 nmol/min each time. Further, the Drug uptake with Saccharomyces cerevisiae [2] amounted to 0.96 nmol/min/mg; in the series on Saccharomyces cerevisiae [6] it was 1.02 nmol/min/mg; in the series with Saccharomyces cerevisiae [12], 1.86 nmol/min/mg; in the series on Saccharomyces cerevisiae [16], 1.56 nmol/min/mg. Besides, the MIC in the series with Candida albicans [4] was 4 µg/mL (≈ 12.7 µM); in the series on Saccharomyces cerevisiae [5] it was 4 µg/mL (≈ 12.7 µM); in the series with Candida albicans [7], 2 µg/mL (≈ 6.34 µM); in the series with Candida albicans [8], 2 µg/mL (≈ 6.34 µM); in the series on Saccharomyces cerevisiae [10] it was 1 µg/mL (≈ 3.17 µM); with Candida albicans [11], 0.125 µg/mL (≈ 0.396 µM). The MIC with Candida albicans [13] came to 4 µg/mL (≈ 12.7 µM); against Saccharomyces cerevisiae [19], 4 µg/mL (≈ 12.7 µM); with Saccharomyces cerevisiae [21], 4 µg/mL (≈ 12.7 µM); with Saccharomyces cerevisiae [22], 0.5 µg/mL (≈ 1.59 µM).

Take `CCC[C@H](NC(=O)[C@@H](N)CCCCN)C(=O)N[C@@H](CNC(=O)/C=C/C(=O)OC)C(=O)O`: the Stability with Candida albicans [1] is given as 20 nmol/min; with Candida albicans [3], 20 nmol/min; in the series with Saccharomyces cerevisiae [9], 14 nmol/min; in the series with Candida albicans [14], 20 nmol/min; in the series on Saccharomyces cerevisiae [15] it was 14 nmol/min; in the series with Saccharomyces cerevisiae [17], 14 nmol/min. Moreover, the Stability in the series with Saccharomyces cerevisiae [18] and with Saccharomyces cerevisiae [20] was 14 nmol/min each time. Further, the Drug uptake with Saccharomyces cerevisiae [2] is 0.79 nmol/min/mg; in the series with Saccharomyces cerevisiae [6], 0.81 nmol/min/mg; with Saccharomyces cerevisiae [12], 1.61 nmol/min/mg; in the series with Saccharomyces cerevisiae [16], 1.18 nmol/min/mg.

In the case of `NC(CC(=O)NO)C(=O)O` (stereo not given), the Drug uptake in the series on Saccharomyces cerevisiae [2] came to 1.54 nmol/min/mg; in the series on Saccharomyces cerevisiae [6], 1.25 nmol/min/mg; in the series on Saccharomyces cerevisiae [12], 2.25 nmol/min/mg; in the series with Saccharomyces cerevisiae [16] it was 1.69 nmol/min/mg. Besides, the MIC in the series with Candida albicans [4] stood at 256 µg/mL (≈ 1730 µM); with Candida albicans [7] it was 256 µg/mL (≈ 1730 µM); against Saccharomyces cerevisiae [23], 256 µg/mL (≈ 1730 µM); in the series on Candida albicans [8], 256 µg/mL (≈ 1730 µM); in the series with Candida albicans [11], 128 µg/mL (≈ 864 µM); in the series with Candida albicans [13], 256 µg/mL (≈ 1730 µM). The MIC was found to be 256 µg/mL (≈ 1730 µM) with Saccharomyces cerevisiae [24], 128 µg/mL (≈ 864 µM) with Saccharomyces cerevisiae [25], 64 µg/mL (≈ 432 µM) in the series on Saccharomyces cerevisiae [26] and 64 µg/mL (≈ 432 µM) in the series with Saccharomyces cerevisiae [27].

For the compound `CSCC[C@H](NC(=O)[C@@H](N)CCSC)C(=O)N[C@@H](Cc1cccc(F)c1)C(=O)O` (H-Met-Met-[Phe(3-F)]-OH), the Stability in the series with Candida albicans [1] amounted to 20 nmol/min; in the series on Candida albicans [3], 20 nmol/min; in the series on Saccharomyces cerevisiae [9], 14 nmol/min; in the series with Candida albicans [14], 20 nmol/min; in the series with Saccharomyces cerevisiae [15], 14 nmol/min; in the series on Saccharomyces cerevisiae [17] it was 14 nmol/min. Besides, the Stability in the series with Saccharomyces cerevisiae [18] and in the series with Saccharomyces cerevisiae [20] was 14 nmol/min each time. Besides, the Drug uptake in the series with Saccharomyces cerevisiae [2] was found to be 0.64 nmol/min/mg; with Saccharomyces cerevisiae [6] it was 0.67 nmol/min/mg; with Saccharomyces cerevisiae [12], 1.11 nmol/min/mg; in the series on Saccharomyces cerevisiae [16], 1.23 nmol/min/mg. In addition, the MIC was determined as 128 µg/mL (≈ 287 µM) with Candida albicans [4]; 512 µg/mL (≈ 1150 µM) in the series with Saccharomyces cerevisiae [5]; 128 µg/mL (≈ 287 µM) with Candida albicans [7]; 128 µg/mL (≈ 287 µM) in the series with Candida albicans [8]; 32 µg/mL (≈ 71.8 µM) in the series with Saccharomyces cerevisiae [10]; 32 µg/mL (≈ 71.8 µM) in the series with Candida albicans [11]. Also, the minimum inhibitory concentration (MIC) in the series with Candida albicans [13] stood at 128 µg/mL (≈ 287 µM); against Saccharomyces cerevisiae [19], 256 µg/mL (≈ 575 µM); with Saccharomyces cerevisiae [21] it was 256 µg/mL (≈ 575 µM); against Saccharomyces cerevisiae [22], 32 µg/mL (≈ 71.8 µM).
